According to PMC10950693 (International Journal for Parasitology: Drugs and Drug …, 2024):

Assay: Cytotoxicity against murine macrophages, alamarBlue, 24 h
Assay type: cell-based
Settings: mouse, J774A.1 murine macrophages
Outline: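 J774A.1 macrophages were kept in DMEM with 10% FBS at 37 °C, 5% CO2. Cells were seeded at 10^4/well and allowed 3–4 h to adhere. Serial dilutions were added with 10% alamarBlue for 24 h at 37 °C, 5% CO2, then fluorescence was read. CC50 was derived by four-parameter variable-slope nonlinear regression.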

Structure (SMILES)	CC50 at 24 h [µM]
O=C(Cn1ccnc1[N+](=O)[O-])NCc1ccccc1 [B, benznidazole]	399.9 ± 1.4
CCCCCCCCCCCCCCCCOP(=O)([O-])OCC[N+](C)(C)C [M, miltefosine]	72.2 ± 8.85
